Assay results reported in publication PMC10405366 (Molecular pharmaceutics, 2023).

Assays:
MDA-MB-435 = test: Cell viability assay; format: cell-based, human; conditions: MDA-MB-435
Summary of the method: (§1)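 RPMI1640 (OVCAR3, OVCAR4, MDA-MB-435) or DMEM (OVCAR8, MDA-MB-231) was used, with 10% FBS and penicillin/streptomycin. Cells were STR-validated and kept below 20 passages. Cells were plated at 5000 per well overnight, then given test compound at final 0.95–250 nM (nine levels, 0.5% DMSO) for 72 h at 37 °C. Viability was read by CellTiter-Blue absorbance, and IC50 was taken relative to DMSO. Paclitaxel (0.39–100 nM) was the control, with three biological replicates.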

[1] = system: female athymic nude (nu/nu) mice; test: Tolerability study: serum chemistry; format: in vivo, mouse
Summary of the method: (§2)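 Athymic nude mice (n = 5 per group) received test compound or the Tween80:Captex200:saline vehicle IP every 2 days for 14 days. About 2–4 h after the last dose, mice were killed with CO2 and blood was drawn by cardiac puncture. Complete blood counts and serum chemistry were run by a pathology core. Values are given as means ± SD, n = 3–5.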

MDA-MB-231 = test: Cell viability assay; format: cell-based, human; conditions: MDA-MB-231
Summary of the method: as §1

[2] = system: female athymic nude (nu/nu) mice; test: Tolerability study: hematology; format: in vivo, mouse
Summary of the method: as §2

OVCAR8 = test: 2D foci assay; format: cell-based, human; conditions: OVCAR8, 50 nM for 8 h, two weeks colony formation, relative to vehicle
Summary of the method: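 Cells were seeded at 200 per 60 mm dish and left to attach overnight. They were then exposed for 8 h to test compound (50 nM), DMSO vehicle or paclitaxel (10 nM). Medium was replaced and cells grew drug-free for about two weeks (15 days). Colonies were fixed in 4% paraformaldehyde, stained with 0.05% crystal violet, imaged and counted. There were three biological replicates, compared with vehicle by Dunnett's test.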

[3] = 0.10 mg/kg IP every 2 days, 14 days
[4] = 0.25 mg/kg IP every 2 days, 14 days
[5] = 0.50 mg/kg IP every 2 days, removed day 13
[6] = 1.00 mg/kg IP every 2 days, removed at 8 days

SMILES: CN1C(=O)[C@]23SS[C@@]1(C)C(=O)N2[C@H]1Nc2ccccc2[C@@]1([C@@]12c4ccccc4N[C@@H]1N1C(=O)[C@@]4(C)SS[C@]1(C(=O)N4C)[C@H]2O)[C@@H]3O [verticillin A]
- cytotoxic activity (MDA-MB-435): pronounced cytotoxic activities
- ALP [1, 3]: 163 ± 27 U/L
- ALT [1, 3]: 38 ± 6 U/L
- AST [1, 3]: 98 ± 16 U/L
- BUN [1, 3]: 18 ± 3 mg/dL
- GGT [1, 3]: 5 ± 0 U/L
- albumin [1, 3]: 3.5 ± 0.3 g/dL
- amylase [1, 3]: 1153 ± 176 U/L
- calcium [1, 3]: 11.8 ± 0.4 mg/dL
- cholesterol [1, 3]: 144 ± 16 mg/dL
- creatine kinase [1, 3]: 241 ± 85 U/L
- creatinine [1, 3]: 0.56 ± 0.03 mg/dL
- globulin [1, 3]: 2.2 ± 0.4 g/dL
- glucose [1, 3]: 191 ± 42 mg/dL
- lipase [1, 3]: 43 ± 15 U/L
- phosphorous [1, 3]: 12.8 ± 1.1 mg/dL
- total bilirubin [1, 3]: 0.4 ± 0.1 mg/dL
- total protein [1, 3]: 5.6 ± 0.4 g/dL
- triglyceride [1, 3]: 202 ± 42 mg/dL
- ALP [1, 4]: 141 ± 14 U/L
- ALT [1, 4]: 46 ± 13 U/L
- AST [1, 4]: 112 ± 19 U/L
- BUN [1, 4]: 17 ± 4 mg/dL
- GGT [1, 4]: 3 ± 1 U/L
- albumin [1, 4]: 3.3 ± 0.2 g/dL
- amylase [1, 4]: 1189 ± 89 U/L
- calcium [1, 4]: 11.6 ± 0.5 mg/dL
- cholesterol [1, 4]: 141 ± 10 mg/dL
- creatine kinase [1, 4]: 237 ± 60 U/L
- creatinine [1, 4]: 0.21 ± 0.7 mg/dL
- globulin [1, 4]: 2.1 ± 0.3 g/dL
- glucose [1, 4]: 187 ± 33 mg/dL
- lipase [1, 4]: 71 ± 4 U/L
- phosphorous [1, 4]: 14.0 ± 1.0 mg/dL
- total bilirubin [1, 4]: 0.3 ± 0.0 mg/dL
- total protein [1, 4]: 5.5 ± 0.4 g/dL
- triglyceride [1, 4]: 236 ± 52 mg/dL
- ALP [1, 5]: 92 ± 19 U/L
- ALT [1, 5]: 55 ± 23 U/L
- AST [1, 5]: 201 ± 51 U/L
- BUN [1, 5]: 26 ± 3 mg/dL
- GGT [1, 5]: 7 ± 2 U/L
- albumin [1, 5]: 3.2 ± 0.2 g/dL
- amylase [1, 5]: 1397 ± 318 U/L
- calcium [1, 5]: 11.7 ± 0.4 mg/dL
- cholesterol [1, 5]: 124 ± 22 mg/dL
- creatine kinase [1, 5]: 302 ± 65 U/L
- creatinine [1, 5]: 0.36 ± 0.03 mg/dL
- globulin [1, 5]: 2.1 ± 0.2 g/dL
- glucose [1, 5]: 176 ± 19 mg/dL
- phosphorous [1, 5]: 16.4 ± 2.3 mg/dL
- total bilirubin [1, 5]: 0.4 ± 0.2 mg/dL
- total protein [1, 5]: 5.3 ± 0.3 g/dL
- triglyceride [1, 5]: 187 ± 139 mg/dL
- ALP [1, 6]: 70 ± 61 U/L
- ALT [1, 6]: 44 ± 8 U/L
- AST [1, 6]: 225 ± 68 U/L
- BUN [1, 6]: 25 ± 4 mg/dL
- GGT [1, 6]: 7 ± 3 U/L
- albumin [1, 6]: 2.1 ± 0.9 g/dL
- amylase [1, 6]: 1213 ± 149 U/L
- calcium [1, 6]: 11.4 ± 0.4 mg/dL
- cholesterol [1, 6]: 90 ± 26 mg/dL
- creatine kinase [1, 6]: 498 ± 184 U/L
- creatinine [1, 6]: 0.30 ± 0.12 mg/dL
- globulin [1, 6]: 2.9 ± 1.0 g/dL
- glucose [1, 6]: 116 ± 17 mg/dL
- lipase [1, 6]: 52 ± 22 U/L
- phosphorous [1, 6]: 10.6 ± 6.8 mg/dL
- total bilirubin [1, 6]: 0.3 ± 0.0 mg/dL
- total protein [1, 6]: 5.0 ± 0.4 g/dL
- triglyceride [1, 6]: 114 ± 20 mg/dL
- cytotoxic activity (MDA-MB-231): pronounced cytotoxic activities
- MCH [2, 3]: 14.6 ± 0.2 pg
- MCHC [2, 3]: 32.7 ± 0.7 g/dL
- MCV [2, 3]: 44.6 ± 0.2 fL
- MPV [2, 3]: 7.9 ± 0.1 fL
- PCT [2, 3]: 0.701 ± 0.065%
- PDW [2, 3]: 47.4 ± 1.9%
- RBC [2, 3]: 9.89 ± 0.33 M/μL
- RDW [2, 3]: 13.8 ± 0.5%
- Reticulocyte # [2, 3]: 0 ± 0 K/μL
- WBC # [2, 3]: 6.01 ± 1.29 K/μL
- basophil # [2, 3]: 0.02 ± 0.01 K/μL
- eosinophil # [2, 3]: 0.02 ± 0.02 K/μL
- hematocrit [2, 3]: 44.1 ± 1.4%
- hemoglobin [2, 3]: 14.4 ± 0.3 g/dL
- lymphocyte # [2, 3]: 3.94 ± 1.16 K/μL
- monocyte # [2, 3]: 0.37 ± 0.09 K/μL
- neutrophil # [2, 3]: 1.65 ± 0.15 K/μL
- nucleated RBCs # [2, 3]: 0 ± 0 K/μL
- platelet # [2, 3]: 892 ± 74 K/μL
- reticulocyte [2, 3]: 0 ± 0%
- MCH [2, 4]: 15.2 ± 0.4 pg
- MCHC [2, 4]: 32.6 ± 1.2 g/dL
- MCV [2, 4]: 46.8 ± 1.0 fL
- MPV [2, 4]: 7.6 ± 1.1 fL
- PCT [2, 4]: 0.735 ± 0.147%
- PDW [2, 4]: 48.7 ± 0.8%
- RBC [2, 4]: 9.28 ± 0.81 M/μL
- RDW [2, 4]: 14.2 ± 0.4%
- Reticulocyte # [2, 4]: 8.6 ± 8.3 K/μL
- WBC # [2, 4]: 4.22 ± 1.68 K/μL
- basophil # [2, 4]: 0.01 ± 0.01 K/μL
- eosinophil # [2, 4]: 0.02 ± 0.01 K/μL
- hematocrit [2, 4]: 43.5 ± 4.0%
- hemoglobin [2, 4]: 14.2 ± 1.3 g/dL
- lymphocyte # [2, 4]: 1.72 ± 0.76 K/μL
- monocyte # [2, 4]: 0.18 ± 0.06 K/μL
- neutrophil # [2, 4]: 2.30 ± 0.98 K/μL
- nucleated RBCs # [2, 4]: 0 ± 0 K/μL
- platelet # [2, 4]: 964 ± 203 K/μL
- reticulocyte [2, 4]: 0.10 ± 0.09%
- MCH [2, 6]: 15.4 ± 0.3 pg
- MCHC [2, 6]: 33.7 ± 0.7 g/dL
- MCV [2, 6]: 45.5 ± 0.6 fL
- MPV [2, 6]: 7.7 ± 0.2 fL
- PCT [2, 6]: 0.815 ± 0.096%
- PDW [2, 6]: 47.3 ± 1.7%
- RBC [2, 6]: 9.79 ± 0.75 M/μL
- RDW [2, 6]: 16.2 ± 0.9%
- Reticulocyte # [2, 6]: 0 ± 0 K/μL
- WBC # [2, 6]: 5.97 ± 1.67 K/μL
- basophil # [2, 6]: 0.01 ± 0.01 K/μL
- eosinophil # [2, 6]: 0.03 ± 0.01 K/μL
- hematocrit [2, 6]: 44.6 ± 3.4%
- hemoglobin [2, 6]: 15.0 ± 1.0 g/dL
- lymphocyte # [2, 6]: 1.63 ± 1.19 K/μL
- monocyte # [2, 6]: 0.21 ± 0.29 K/μL
- neutrophil # [2, 6]: 4.09 ± 1.30 K/μL
- nucleated RBCs # [2, 6]: 0 ± 0 K/μL
- platelet # [2, 6]: 1057 ± 146 K/μL
- reticulocyte [2, 6]: 0 ± 0%
- foci formation (OVCAR8): completely abrogated foci formation
